Source: ChEMBL document CHEMBL4261600 (Eur J Med Chem, 2018)

Experiments:
[1] = test system: MOLM-14; test: Antiproliferative activity against human MOLM14 cells after 72 hrs by Celltiter-Glo assay; format: functional; conditions: MOLM-14, 72 h
Method in brief: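 Cells seeded at 3000/well in 96-well plates, exposed to serially diluted compound for 72 h at 37 °C, 5% CO2. Viability read by CellTiter-Glo luminescence and normalized to DMSO control. GI50 derived from curve fit, mean of three independent measurements. Culture media: DMEM/10% FBS for adherent lines; IMDM for MV4-11 and MEC-1/2; RPMI 1640 for suspension lines and CHL.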

[2] = test system: MV4-11; test: Induction of apoptosis in human MV4-11 cells assessed as decrease in c-MYC level after 2 hrs by immunoblotting analysis; format: functional, cell-based
[3] = test system: Tyrosine-protein kinase ABL1 (Homo sapiens), P00519 [F317I]; test: Binding affinity to human phosphorylated ABL1 F317I mutant (S229 to K512 residues) expressed in mammalian expression system assessed as remaining unbound target protein level at 1000 nM by Kinomescan method relative to control
Method in brief: (§1)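 Single-point competition binding screen across a panel of 468 kinases and mutants, with the inhibitor at 1 μM. Binding is read out as percent of a DMSO control, and targets below 1 percent control were classed as strong binders.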

[4] = biological target: Atypical kinase COQ8B, mitochondrial (Homo sapiens) (UniProt Q96D53); test: Binding affinity to wild-type human full length ADCK4 (M1 to S544 residues) expressed in bacterial expression system assessed as remaining unbound target protein level at 1000 nM by Kinomescan method relative to control; method in brief: as §1
Sequence of Atypical kinase COQ8B, mitochondrial (Homo sapiens) (Q96D53 whole entry, the tested form may be a part): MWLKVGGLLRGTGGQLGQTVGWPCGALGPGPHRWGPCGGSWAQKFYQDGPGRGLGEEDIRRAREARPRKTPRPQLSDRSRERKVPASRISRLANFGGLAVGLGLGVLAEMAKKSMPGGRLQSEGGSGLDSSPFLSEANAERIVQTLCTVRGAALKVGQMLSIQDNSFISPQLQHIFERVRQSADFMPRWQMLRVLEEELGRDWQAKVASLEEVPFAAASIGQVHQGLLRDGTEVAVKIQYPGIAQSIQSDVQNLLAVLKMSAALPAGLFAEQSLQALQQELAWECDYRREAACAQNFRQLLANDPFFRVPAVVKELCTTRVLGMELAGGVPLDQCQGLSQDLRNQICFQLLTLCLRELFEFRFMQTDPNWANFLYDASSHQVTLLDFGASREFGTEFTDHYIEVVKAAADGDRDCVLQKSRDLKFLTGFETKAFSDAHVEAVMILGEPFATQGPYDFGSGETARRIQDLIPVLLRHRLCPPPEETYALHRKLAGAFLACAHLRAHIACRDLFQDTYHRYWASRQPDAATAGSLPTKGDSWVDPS

[5] = biological target: Dual specificity protein kinase CLK3 (Homo sapiens) (UniProt P49761); test: Binding affinity to wild-type human full length CLK3 (M1 to R490 residues) expressed in bacterial expression system assessed as remaining unbound target protein level at 1000 nM by Kinomescan method relative to control; method in brief: as §1
Sequence of Dual specificity protein kinase CLK3 (Homo sapiens) (P49761 whole entry, looked up, the tested form may be a part): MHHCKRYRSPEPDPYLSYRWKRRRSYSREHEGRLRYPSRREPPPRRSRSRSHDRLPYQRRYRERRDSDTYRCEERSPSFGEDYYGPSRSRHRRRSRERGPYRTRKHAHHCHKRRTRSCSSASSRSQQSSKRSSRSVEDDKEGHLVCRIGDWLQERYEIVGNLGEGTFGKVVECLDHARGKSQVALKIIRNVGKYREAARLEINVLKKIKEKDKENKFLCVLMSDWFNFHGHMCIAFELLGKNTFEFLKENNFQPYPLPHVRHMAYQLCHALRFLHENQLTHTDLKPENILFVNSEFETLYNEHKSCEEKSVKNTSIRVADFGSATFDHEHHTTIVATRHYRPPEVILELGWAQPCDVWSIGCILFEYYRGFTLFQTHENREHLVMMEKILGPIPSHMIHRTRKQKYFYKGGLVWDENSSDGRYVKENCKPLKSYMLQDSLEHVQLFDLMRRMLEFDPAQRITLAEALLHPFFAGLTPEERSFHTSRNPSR

[6] = biological target: Dual specificity protein kinase CLK4 (Homo sapiens) (UniProt Q9HAZ1); test: Binding affinity to wild-type human partial length CLK4 (R135 to K481 residues) expressed in bacterial expression system assessed as remaining unbound target protein level at 1000 nM by Kinomescan method relative to control
Sequence of Dual specificity protein kinase CLK4 (Homo sapiens) (Q9HAZ1 whole entry, looked up, the tested form may be a part): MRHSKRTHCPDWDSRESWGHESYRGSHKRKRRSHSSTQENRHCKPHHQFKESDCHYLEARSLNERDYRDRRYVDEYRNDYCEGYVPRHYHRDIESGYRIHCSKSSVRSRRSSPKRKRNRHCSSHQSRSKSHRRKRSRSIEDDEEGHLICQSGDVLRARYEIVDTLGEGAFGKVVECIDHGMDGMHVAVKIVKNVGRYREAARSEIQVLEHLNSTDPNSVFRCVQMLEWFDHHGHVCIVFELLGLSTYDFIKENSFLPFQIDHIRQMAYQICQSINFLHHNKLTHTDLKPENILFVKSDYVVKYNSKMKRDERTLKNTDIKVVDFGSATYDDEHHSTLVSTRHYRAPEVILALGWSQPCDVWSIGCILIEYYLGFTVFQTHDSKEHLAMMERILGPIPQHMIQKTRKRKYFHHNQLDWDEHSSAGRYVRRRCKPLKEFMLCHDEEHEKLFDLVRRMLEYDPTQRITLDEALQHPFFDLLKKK
Method in brief: (§2)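 KINOMEscan competition binding profile across a panel of 468 kinases and mutants, with the inhibitor tested at a single concentration of 1 μM. Binding is reported as percent of control, meaning signal relative to a DMSO control.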

[7] = biological target: Epidermal growth factor receptor (Homo sapiens) (UniProt P00533); test: Binding affinity to wild-type human partial length EGFR (R669 to V1011 residues) expressed in bacterial expression system assessed as remaining unbound target protein level at 1000 nM by Kinomescan method relative to control
[8] = test system: Epidermal growth factor receptor (Homo sapiens), P00533 [L858R]; test: Binding affinity to human partial length EGFR L858R mutant (R669 to V1011 residues) expressed in bacterial expression system assessed as remaining unbound target protein level at 1000 nM by Kinomescan method relative to control
Method in brief: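 KINOMEscan competition-binding profiling across the panel of 468 kinases and mutants, with inhibitor tested at 1 μM. Binding is expressed as percent of control, with DMSO as the reference control.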

[9] = biological target: Tyrosine-protein kinase ITK/TSK (Homo sapiens) (UniProt Q08881); test: Binding affinity to wild-type human partial length ITK (R335 to L620 residues) expressed in bacterial expression system assessed as remaining unbound target protein level at 1000 nM by Kinomescan method relative to control
[10] = biological target: MAP/microtubule affinity-regulating kinase 3 (Homo sapiens) (UniProt P27448); test: Binding affinity to wild-type human full length MARK3 (M1 to L729 residues) expressed in bacterial expression system assessed as remaining unbound target protein level at 1000 nM by Kinomescan method relative to control; method in brief: as §1
[11] = biological target: Dual specificity mitogen-activated protein kinase kinase 4 (Homo sapiens) (UniProt P45985); test: Binding affinity to wild-type human partial length MEK4 (S84 to D399 residues) expressed in mammalian expression system assessed as remaining unbound target protein level at 1000 nM by Kinomescan method relative to control
Method in brief: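 KINOMEscan binding panel of 468 kinases/mutants. Inhibitor was tested at a single concentration of 1 μM. Binding is reported as percent of control, defined relative to a DMSO control.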

[12] = biological target: Muscle, skeletal receptor tyrosine-protein kinase (Homo sapiens) (UniProt O15146); test: Binding affinity to wild-type human partial length MUSK (M553 to V869 residues) expressed in bacterial expression system assessed as remaining unbound target protein level at 1000 nM by Kinomescan method relative to control
[13] = biological target: Serine/threonine-protein kinase 38-like (Homo sapiens) (UniProt Q9Y2H1); test: Binding affinity to wild-type human partial length NDR2 (N34 to E447 residues) expressed in bacterial expression system assessed as remaining unbound target protein level at 1000 nM by Kinomescan method relative to control
Sequence of Serine/threonine-protein kinase 38-like (Homo sapiens) (Q9Y2H1 2-464 limits assumed): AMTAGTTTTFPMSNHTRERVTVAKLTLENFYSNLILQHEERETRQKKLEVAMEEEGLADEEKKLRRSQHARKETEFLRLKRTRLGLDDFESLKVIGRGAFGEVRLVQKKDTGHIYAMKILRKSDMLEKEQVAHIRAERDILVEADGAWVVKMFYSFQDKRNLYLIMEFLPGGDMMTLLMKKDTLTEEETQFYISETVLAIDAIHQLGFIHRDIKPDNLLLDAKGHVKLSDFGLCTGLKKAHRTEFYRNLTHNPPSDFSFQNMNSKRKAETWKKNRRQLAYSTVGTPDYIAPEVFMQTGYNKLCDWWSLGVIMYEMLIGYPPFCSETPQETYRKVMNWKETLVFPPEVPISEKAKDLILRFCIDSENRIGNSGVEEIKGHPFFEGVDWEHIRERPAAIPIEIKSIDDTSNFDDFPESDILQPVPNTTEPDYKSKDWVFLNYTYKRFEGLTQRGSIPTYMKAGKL

[14] = biological target: Serine/threonine-protein kinase PAK 1 (Homo sapiens) (UniProt Q13153); test: Binding affinity to wild-type human partial length PAK1 (S149 to H545 residues) expressed in bacterial expression system assessed as remaining unbound target protein level at 1000 nM by Kinomescan method relative to control
[15] = biological target: Serine/threonine-protein kinase PAK 6 (Homo sapiens) (UniProt Q9NQU5); test: Binding affinity to wild-type human partial length PAK6 (N298 to C681 residues) expressed in bacterial expression system assessed as remaining unbound target protein level at 1000 nM by Kinomescan method relative to control
Sequence of Serine/threonine-protein kinase PAK 6 (Homo sapiens) (Q9NQU5 whole entry, looked up, the tested form may be a part): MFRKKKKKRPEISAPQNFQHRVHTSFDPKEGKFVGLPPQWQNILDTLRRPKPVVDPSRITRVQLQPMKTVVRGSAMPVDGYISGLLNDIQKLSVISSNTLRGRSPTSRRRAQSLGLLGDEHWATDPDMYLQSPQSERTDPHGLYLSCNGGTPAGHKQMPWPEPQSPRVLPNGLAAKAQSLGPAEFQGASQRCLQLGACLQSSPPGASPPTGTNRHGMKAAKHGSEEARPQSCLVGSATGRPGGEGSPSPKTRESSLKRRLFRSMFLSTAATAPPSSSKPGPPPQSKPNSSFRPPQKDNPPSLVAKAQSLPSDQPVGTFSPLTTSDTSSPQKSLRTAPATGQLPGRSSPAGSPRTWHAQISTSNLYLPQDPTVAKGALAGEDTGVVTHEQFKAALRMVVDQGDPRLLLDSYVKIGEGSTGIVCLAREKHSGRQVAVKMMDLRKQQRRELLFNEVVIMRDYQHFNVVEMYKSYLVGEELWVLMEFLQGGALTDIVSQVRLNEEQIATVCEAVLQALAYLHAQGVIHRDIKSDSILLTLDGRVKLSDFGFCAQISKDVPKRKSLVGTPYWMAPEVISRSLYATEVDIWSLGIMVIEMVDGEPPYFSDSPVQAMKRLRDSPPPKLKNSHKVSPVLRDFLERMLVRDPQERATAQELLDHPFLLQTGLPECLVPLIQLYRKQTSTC

[16] = biological target: Protein kinase C delta type (Homo sapiens) (UniProt Q05655); test: Binding affinity to wild-type human partial length PRKCD (Q328 to D676 residues) expressed in bacterial expression system assessed as remaining unbound target protein level at 1000 nM by Kinomescan method relative to control
Sequence of Protein kinase C delta type (Homo sapiens) (Q05655 whole entry, looked up, the tested form may be a part): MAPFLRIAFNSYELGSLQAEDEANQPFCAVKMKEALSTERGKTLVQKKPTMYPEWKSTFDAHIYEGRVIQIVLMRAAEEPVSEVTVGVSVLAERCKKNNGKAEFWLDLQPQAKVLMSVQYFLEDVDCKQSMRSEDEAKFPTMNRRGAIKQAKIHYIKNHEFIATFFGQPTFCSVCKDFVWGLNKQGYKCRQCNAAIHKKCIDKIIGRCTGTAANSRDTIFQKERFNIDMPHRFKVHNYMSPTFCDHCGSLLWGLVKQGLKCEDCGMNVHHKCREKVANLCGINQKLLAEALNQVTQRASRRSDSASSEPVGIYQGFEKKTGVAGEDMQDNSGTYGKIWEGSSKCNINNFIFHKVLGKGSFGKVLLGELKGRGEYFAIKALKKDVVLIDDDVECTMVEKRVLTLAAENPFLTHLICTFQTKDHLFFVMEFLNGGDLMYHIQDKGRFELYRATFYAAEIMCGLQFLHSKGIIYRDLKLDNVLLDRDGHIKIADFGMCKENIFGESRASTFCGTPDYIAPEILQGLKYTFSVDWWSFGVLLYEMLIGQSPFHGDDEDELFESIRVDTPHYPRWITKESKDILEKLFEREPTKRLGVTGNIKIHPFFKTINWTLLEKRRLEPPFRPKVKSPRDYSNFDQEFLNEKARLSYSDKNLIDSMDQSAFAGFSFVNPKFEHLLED

[17] = biological target: Serine/threonine-protein kinase D1 (Homo sapiens) (UniProt Q15139); test: Binding affinity to wild-type human partial length PRKD1 (G551 to E870 residues) expressed in bacterial expression system assessed as remaining unbound target protein level at 1000 nM by Kinomescan method relative to control
[18] = biological target: Serine/threonine-protein kinase RIO2 (Homo sapiens) (UniProt Q9BVS4); test: Binding affinity to wild-type human partial length RIOK2 (M1 to D313 residues) expressed in mammalian expression system assessed as remaining unbound target protein level at 1000 nM by Kinomescan method relative to control
Sequence of Serine/threonine-protein kinase RIO2 (Homo sapiens) (Q9BVS4 whole entry, looked up, the tested form may be a part): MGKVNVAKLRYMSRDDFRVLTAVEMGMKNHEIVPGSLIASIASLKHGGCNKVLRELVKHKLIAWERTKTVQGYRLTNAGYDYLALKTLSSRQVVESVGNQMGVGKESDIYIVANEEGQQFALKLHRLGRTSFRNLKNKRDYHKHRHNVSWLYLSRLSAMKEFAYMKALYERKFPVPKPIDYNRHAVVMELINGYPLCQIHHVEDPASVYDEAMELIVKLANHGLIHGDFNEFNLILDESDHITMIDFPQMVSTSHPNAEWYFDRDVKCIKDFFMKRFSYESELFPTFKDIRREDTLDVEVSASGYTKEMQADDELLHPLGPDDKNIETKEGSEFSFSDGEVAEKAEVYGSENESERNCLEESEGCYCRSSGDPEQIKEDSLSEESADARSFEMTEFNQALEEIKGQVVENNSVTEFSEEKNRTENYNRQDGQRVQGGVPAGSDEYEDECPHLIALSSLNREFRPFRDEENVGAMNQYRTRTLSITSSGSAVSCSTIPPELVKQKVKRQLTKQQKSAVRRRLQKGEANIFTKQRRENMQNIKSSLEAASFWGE

[19] = biological target: Serine/threonine-protein kinase TBK1 (Homo sapiens) (UniProt Q9UHD2); test: Binding affinity to wild-type human full length TBK1 (M1 to L729 residues) expressed in mammalian expression system assessed as remaining unbound target protein level at 1000 nM by Kinomescan method relative to control; method in brief: as §2
[20] = biological target: Cyclin-dependent kinase 14/Cyclin-Y (Homo sapiens, UniProt O94921); test: Inhibition of recombinant GST-tagged human full length CDK14/cyclin Y (2 to end residues); format: protein-complex assay
Sequence of Cyclin-dependent kinase 14/Cyclin-Y (O94921 whole entry): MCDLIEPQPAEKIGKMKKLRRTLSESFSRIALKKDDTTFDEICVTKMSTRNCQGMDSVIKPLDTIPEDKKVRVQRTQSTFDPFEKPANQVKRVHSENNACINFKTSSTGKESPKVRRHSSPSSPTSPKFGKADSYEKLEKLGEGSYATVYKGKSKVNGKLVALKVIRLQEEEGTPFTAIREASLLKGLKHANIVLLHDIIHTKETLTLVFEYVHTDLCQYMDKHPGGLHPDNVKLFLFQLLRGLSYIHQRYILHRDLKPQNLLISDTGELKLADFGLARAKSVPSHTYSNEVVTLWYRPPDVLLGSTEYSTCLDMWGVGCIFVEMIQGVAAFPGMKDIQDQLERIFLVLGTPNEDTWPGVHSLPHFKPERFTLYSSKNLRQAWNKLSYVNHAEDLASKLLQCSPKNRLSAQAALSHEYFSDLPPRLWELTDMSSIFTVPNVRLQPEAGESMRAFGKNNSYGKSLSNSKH
Sequence of Cyclin-dependent kinase 14/Cyclin-Y (Q8ND76 whole entry, further chain): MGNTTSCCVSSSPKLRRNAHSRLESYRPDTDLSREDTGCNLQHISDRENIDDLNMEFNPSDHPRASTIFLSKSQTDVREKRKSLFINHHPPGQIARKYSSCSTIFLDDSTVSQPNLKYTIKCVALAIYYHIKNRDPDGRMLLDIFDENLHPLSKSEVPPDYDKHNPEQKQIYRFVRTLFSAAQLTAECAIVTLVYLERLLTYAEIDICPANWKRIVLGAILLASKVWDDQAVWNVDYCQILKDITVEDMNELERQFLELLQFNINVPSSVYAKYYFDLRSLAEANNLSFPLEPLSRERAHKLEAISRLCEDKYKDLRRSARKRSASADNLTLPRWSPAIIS

## COCCN[C@H]1CC[C@H](Nc2cc(-c3csc(NCC4(C#N)CCOCC4)n3)c(Cl)cn2)CC1
[1]
  GI50: 1.1 nM
[2]
  Activity: Dose-dependent effect
[3]
  Activity: 100%
[4]
  Activity: 65%
[5]
  Activity: 92%
[6]
  Activity: 9.2%
[7]
  Activity: 94%
[8]
  Activity: 85%
[9]
  Activity: 84%
[10]
  Activity: 100%
[11]
  Activity: 99%
[12]
  Activity: 100%
[13]
  Activity: 78%
[14]
  Activity: 100%
[15]
  Activity: 92%
[16]
  Activity: 91%
[17]
  Activity: 48%
[18]
  Activity: 80%
[19]
  Activity: 86%
[20]
  IC50: 1680 nM
